Columns and labels:
[1] = Cytotoxicity against BALB/c mouse splenocytes at 100 uM after 48 hrs by MTT assay; assay type: cell-based, Splenocyte; conditions: read-out: INH
How it was run: (§1)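 BALB/c spleen single-cell suspension, erythrocytes depleted with Tris-buffered NH4Cl (0.155 M NH4Cl, 16.5 mM Tris, pH 7.2). Cells cultured in RPMI-1640 with 10% FBS and compound diluted from DMSO stock (0.1% DMSO in control). Medium-alone cells served as control. MTT (5 mg/mL) added 4 h before end of culture, then SDS/DMF lysis buffer (pH 7.2) for 6 h. Absorbance read at 570 nm and growth inhibition % calculated.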

[2] = Cytotoxicity against BALB/c mouse splenocytes at 30 uM after 48 hrs by MTT assay; assay type: cell-based, Splenocyte; conditions: read-out: INH; how it was run: as §1
[3] = Immunosuppressive activity in BALB/c mouse splenocytes assessed as inhibition of concanavalin A-induced cell proliferation at 30 uM after 48 hrs by MTT assay; assay type: functional; conditions: Splenocyte
How it was run: (§2)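 Spleen cells (5 × 10⁵) from male BALB/c mice aged 6–8 weeks, erythrocytes lysed, stimulated with ConA 5 μg/mL in RPMI-1640/10% FBS. Compounds diluted from DMSO stock. ConA-stimulated cells used as control. Proliferation read by MTT added 4 h before end of culture, SDS/DMF lysis for 6 h, absorbance at 570 nm.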

[4] = Immunosuppressive activity in BALB/c mouse splenocytes assessed as inhibition of concanavalin A-induced cell proliferation at 10 uM after 48 hrs by MTT assay; assay type: functional; conditions: Splenocyte; how it was run: as §2
[5] = Immunosuppressive activity in BALB/c mouse splenocytes assessed as inhibition of concanavalin A-induced cell proliferation at 100 uM after 48 hrs by MTT assay; assay type: functional; conditions: Splenocyte; how it was run: as §2
[6] = Cytotoxicity against BALB/c mouse splenocytes at 10 uM after 48 hrs by MTT assay; assay type: cell-based, Splenocyte; conditions: read-out: INH; how it was run: as §1

Structure (SMILES)	cytotoxicity at 48 h, 100 µM [1]	cytotoxicity at 48 h, 30 µM [2]	inhibition at 30 µM [3]	inhibition at 10 µM [4]	inhibition at 100 µM [5]	cytotoxicity at 48 h, 10 µM [6]
COc1cc(OC)c2c(=O)cc[nH]c2c1	7.5%	7.8%	3.7%	0.1%	12.3%	6.1%
COc1cc(OC)c2c(O[C@@H]3O[C@H](CO)[C@@H](O)[C@H](O)[C@H]3O)ccnc2c1	9.5%	9.1%	6%	3.6%	20.4%	7.6%
COc1cc(OC)c2c(O[C@@H]3O[C@H](CO)[C@H](O)[C@H](O)[C@H]3O)ccnc2c1	17%	4.2%	11.2%	4.2%	17.8%	6.2%
COc1cc(OC)c2c(O[C@@H]3OC[C@@H](O)[C@H](O)[C@H]3O)ccnc2c1	11.2%	9.1%	14.9%	10.3%	41%	6.9%
CCCCCCCCC(=O)Oc1ccnc2cc(OC)cc(OC)c12	11.6%	2%	2%	4.4%	31.9%	6.4%
COc1cc(OC)c2c(OC(=O)c3cccc(Cl)c3)ccnc2c1	12.2%	9.4%	42%	20.6%	90.8%	3.1%
O=c1cc[nH]c2cc(O)cc(O)c12	8.6%	10.9%	1.7%	-0.9%	18%	1.8%
Cc1cc(=O)c2c(O)cc(O)cc2[nH]1	11.2%	9.9%	4.4%	7.5%	26.7%	9.1%
CCCCCCCC/C=C\CCCCCCCC(=O)Oc1ccnc2cc(OC)cc(OC)c12	7.2%	8.8%	8.5%	4.4%	22.2%	4.1%
COc1cc(OC)c2c(OC(=O)c3ccccc3I)cc(C)nc2c1	37.6%	18.2%	54%	19.9%	91.5%	-3.4%
COc1cc(OC)c2c(OC(C)=O)ccnc2c1	11.3%	11.2%	9.7%	4.1%	22.7%	8.3%
CCCCC(=O)Oc1ccnc2cc(OC)cc(OC)c12	9.4%	10.5%	5.3%	4.1%	13.9%	4.5%
COc1cc(OC)c2c(=O)cc(C)[nH]c2c1	23.6%	14.7%	35.4%	15.9%	57.2%	6.5%
COc1cc(OC)c2c(OC(=O)c3ccc(Cl)cc3)ccnc2c1	21.9%	0.3%	47.4%	30.1%	86.3%	3.4%
COc1cc(OC)c2c(OC(=O)c3ccccc3)cc(C)nc2c1	13.7%	-0.2%	34.8%	5.7%	81.5%	-7.6%
COc1cc(OC)c2c(OC(=O)c3ccccc3)ccnc2c1	7.7%	4.6%	13.1%	6.2%	35.4%	0%

— ChEMBL document CHEMBL1154117, “Synthesis and evaluation of a novel series of quinoline derivatives with immunosuppressive activity” (Bioorg Med Chem, 2009)
